Assay outcomes (PubChem BioAssay)
Compounds with a hit are over-represented: about 2.1% of the library has one in this group of screens.
RanGTP-Impb inh = inhibitors of RanGTP-importin-beta interaction, primary screen, biochemical, FRET, CFP-Ran, YFP-importin-beta, homogeneous. cell-free CFP-Ran/YFP-importin-beta FRET ratio. inhibition, % (concentration not given with the values). 300,000 tested, 1.1% active. AID 2216;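 active = more than half of the replicate wells show a fall in the fluorescence ratio signal beyond about 16%, limit read from the data, passing the limit was not always enough; inconclusive = exactly half of the replicate wells pass the set limit; inactive = fewer than half of replicates pass the limit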;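 note: 0% = DMSO wells and 100% = Ran loaded with GDP instead of GTP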
Runt-SMMHC FRET = inhibitors of human RUNX1 Runt domain binding to CBFb-SMMHC; 220,000 tested, 0.74% active; AID 1434; Cerulean-Runt/Venus-CBFb-SMMHC FRET ratio 530/480, 1 h; inhibition, % at 20 µM;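 active = mean inhibition across duplicate retests at 20 µM reaching about 50%, limit read from the data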;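 note: 0% = DMSO wells and 100% = wells with excess untagged CBFb-SMMHC; inhibitors lower the FRET ratio by blocking Runt binding to CBFb-SMMHC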
Runt-CBFb FRET = blocks binding of human RUNX1 Runt domain to CBFb; Cerulean-Runt/Venus-CBFb FRET ratio 530/480, 1 h; Q01196+Q13951; inhibition, % at 20 µM; 220,000 tested, 0.46% active;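 active = inhibition over about 50% at 20 µM in the single-dose screen, limit read from the data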;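 note: 0% = DMSO wells and 100% = excess unlabeled CBFb competitor control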
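Assay system: Cerulean-tagged RUNX1 Runt domain (FRET donor) fusion protein / Amount: 100 nM each of Venus-CBFb and Cerulean-Runt domain / Medium: Tris buffer pH 7.5 with salts and BSA / Also added: Venus-CBFb 100 nM / Schedule: 1 h complex formation plus 1 h compound treatment, room temperature / Signal: FRET fluorescence / Read-out: loss of energy transfer signal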
Hck-Nef inh = blocks Nef-activated human Hck kinase; P08631; Recombinant Hck-YEEI plus Nef, Z-Lyte FRET kinase assay; inhibition, % at 20 µM; 220,000 tested, 0.68% active; AID 463187;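 active = Hck-Nef kinase inhibition above about 50%, limit read from the data; inactive = inhibition below that limit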;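 note: 0% = DMSO with Hck plus Nef and 100% = Hck alone without Nef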
Target sequence (P08631 whole entry, looked up): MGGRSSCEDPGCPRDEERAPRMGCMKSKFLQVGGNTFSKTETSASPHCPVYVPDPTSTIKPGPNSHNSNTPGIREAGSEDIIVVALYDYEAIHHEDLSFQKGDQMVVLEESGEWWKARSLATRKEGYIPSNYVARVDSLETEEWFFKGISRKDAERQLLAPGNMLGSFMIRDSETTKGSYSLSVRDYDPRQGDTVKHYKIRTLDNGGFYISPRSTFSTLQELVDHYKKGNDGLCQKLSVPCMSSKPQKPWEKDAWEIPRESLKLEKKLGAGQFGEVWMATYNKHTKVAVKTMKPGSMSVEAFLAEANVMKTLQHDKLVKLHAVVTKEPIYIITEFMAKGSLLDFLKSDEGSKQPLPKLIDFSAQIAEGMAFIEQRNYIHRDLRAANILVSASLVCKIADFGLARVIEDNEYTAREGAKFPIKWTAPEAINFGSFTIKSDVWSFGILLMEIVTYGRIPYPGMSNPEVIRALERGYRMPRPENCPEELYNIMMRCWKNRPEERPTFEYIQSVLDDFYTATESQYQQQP
Pemphigus Ab inh = human desmoglein-3 autoantibody binding inhibition; P32926; DSG3-coupled beads, scFv-anti-DSG3-GFP binding, flow cytometry; hits give low values; binding (percent of control), % at 10 µM; 310,000 tested, 0.48% active; AID 588358;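 active = binding more than 3 SD below its plate's average and above zero; inconclusive = below that plate limit but binding exactly zero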;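 note: hits lower antibody fragment binding to DSG3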
p-CIP stab down = compounds decreasing mouse p/CIP protein stability. Q05BA5. F442A p/CIP-EGFP cells, EGFP fluorescence, 16 h. decrease of EGFP signal, % at 10 µM. 290,000 tested, 0.01% active;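 active = EGFP signal decrease of at least 30% at 10 µM or well 3 SD below plate mean, unless failing retest; inactive = the rest, including hits failing retest or dose response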
YIC FRET counter = counter-screen for RanGTP-importin-beta inhibitors: YIC FRET probe; shares compounds with RanGTP-Impb inh; Purified YIC probe, intramolecular FRET ratio YFP/CFP; IC50, µM; 1,000 tested, 40% active;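 active = fitted half-maximal inhibitory concentration no more than tenfold above the top dose tested; inconclusive = flat fit with 30 to 70% activity, or poor fit; inactive = half-maximal concentration beyond tenfold above the top dose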
* marks the source's active call; other numbers are inactive results; ? = inconclusive; / = no result given.

SMILES | RanGTP-Impb inh | Runt-SMMHC FRET | Runt-CBFb FRET | Hck-Nef inh | Pemphigus Ab inh | p-CIP stab down | YIC FRET counter
CCCCOc1ccc(OCCSc2nc3ccccc3n2CC(=O)O)cc1 | 18* | / | / | / | 99 | 11 | >50
NS(=O)(=O)c1ccc(N=Nc2c[nH]c(=O)c(O)c2)cc1 | 28* | 9 | 15 | 17 | 93 | -3 | >50
COc1ccc2c(c1)c(C(=O)CN1CCN(Cc3ccccc3)CC1)c(C)n2C | -2 | -2 | 0 | 7 | 96 | 3 | /
Clc1ccc(-c2nnc(SCc3nc4ccccc4[nH]3)o2)c(Cl)c1 | 32* | 2 | 0 | -11 | 99 | -3 | >50
O=C(NC1CCCCCC1)C(=S)NCCc1ccccc1 | 25* | -3 | 20 | 28 | 93 | -3 | >50
Cc1cc(NCCCN(C)C)n2c(nc3ccccc32)c1C#N | ? | / | / | / | 109 | -10 | /
CCCCN(C)C(=O)c1cccc(OC2CCN(CC(C)(C)C)CC2)c1 | 17* | / | / | / | 117 | 4 | >50
CSc1nsc(/C=C/Nc2ccc(C)cc2)c1C#N | 24* | -6 | 3 | 3 | 106 | -20 | >50
COc1ccccc1C(=O)NCCC(=O)NCC1COc2ccccc2O1 (configuration not stated) | / | / | / | / | 99 | / | /
COc1ccc(/C=N/NC(=O)c2sc3nc(C)cc(C)c3c2N)cc1 | 23* | 35 | 19 | 8 | 95 | -11 | 6.6*
Cc1ccc2cc(C#N)c(N3CCCN(S(=O)(=O)c4ccc(F)cc4)CC3)nc2c1 | 18* | 46 | 5 | 11 | 121 | 0 | 25*
N=c1c(S(=O)(=O)c2ccc(Br)cc2)cc2c(=O)n3ccccc3nc2n1C1CCCCC1 | 22* | / | / | / | 104 | 4 | >50
CC(=O)Nc1ccc(S(=O)(=O)NCc2nc(-c3cccc(C)c3)no2)cc1 | 15* | / | / | / | 107 | 4 | 39*
CCCCc1cc(=O)oc2c(CN3CCN(C)CC3)c(O)ccc12 | 6 | / | / | / | 89 | 1 | /
CC(C)c1cc(N2CCN(C(=O)c3ccco3)CC2)n2c(nc3ccccc32)c1C#N | ? | / | 25 | 13 | 92 | -4 | 16*
Cc1ccc(S(=O)(=O)NCCc2cn3nc(C)c(C)nc3n2)cc1C | 20* | / | / | / | 113 | 2 | 26*
CCCCNC(=O)Nc1ncn[nH]1 | 1 | 4 | 1 | 7 | 97 | -4 | /
Cc1ccc(C(=O)Nc2ccc(N3CCOCC3)nc2N2CCOCC2)cc1 | 4 | 1 | 3 | 4 | 98 | -1 | /
Clc1c(Cl)c(Cl)c2n[nH]nc2c1Cl | ? | -5 | 1 | 4 | 108 | 2 | /
O=C(/C=C/c1ccccc1[N+](=O)[O-])N1CCN(c2ccc(F)cc2)CC1 | 24* | 2 | 0 | 16 | 101 | 4 | >50
COc1ccc(CCn2c(=N)c(C(=O)NC3CCCCC3)cc3c(=O)n4ccccc4nc32)cc1 | 19* | / | / | / | 110 | 8 | >50
CCCOC(=S)NC(=O)c1sc2ccccc2c1Cl | 31* | 3 | 0 | 3 | 104 | -12 | >50
O=C(CSc1nc2ccccc2s1)Nc1ccc(Cl)c(C(=O)O)c1 | 3 | 17 | 16 | 38 | 98 | 8 | /
O=C(c1ccc([N+](=O)[O-])cc1)c1cc2ccc(O)cc2oc1=O | 2 | / | / | / | 99 | -9 | /
Cc1nc(N)c(C#N)c(-c2ccccc2)c1C | 2 | 2 | -1 | 1 | 97 | 3 | /
SMILES | RanGTP-Impb inh | Runt-SMMHC FRET | Runt-CBFb FRET | Hck-Nef inh | Pemphigus Ab inh | p-CIP stab down | YIC FRET counter
COc1ccc(C(=O)O)cc1NC(=S)NC(=O)c1ccc(-c2ccc(Cl)cc2)o1 | 7 | -4 | 5 | 36 | 97 | -2 | /
Cc1nn(C)cc1S(=O)(=O)N1CCCCC1C (configuration not stated) | 0 | / | / | / | / | 24 | /
O=C(c1cc2ccccc2oc1=O)N1CCN(CCc2ccccc2)CC1 | 33* | 77* | 50 | -3 | / | 1 | 7.3*
C[C@H](CO)N1C[C@H](C)[C@@H](CN(C)S(=O)(=O)c2cccs2)Oc2ccc(NC(=O)Cc3ccccc3)cc2CC1=O | / | / | / | / | / | / | >50
Cc1nn(-c2ccccc2)c(C)c1/C=N/NC(=O)CSc1nnc(SCc2cccc3ccccc23)s1 | 6 | 7 | -3 | -1 | 102 | 2 | /
COC(=O)CCCC1=CC2=CC(=O)C(C)(OC(=O)c3cccs3)C(=O)C2=CN1Cc1ccccc1 (configuration not stated) | 0 | 2 | 1 | 6 | 104 | -15 | /
COc1ccc(N=Cc2c[nH][nH]c2=O)cc1 | -1 | 2 | -2 | 3 | 98 | -4 | /
O=C(CCN1CCCC1=O)NC1CCCc2c1cnn2-c1ccc(F)cc1F (configuration not stated) | 5 | / | / | / | 103 | -8 | /
COc1ccc2c(c1)O/C(=C\c1ccco1)C2=O | 21* | 61* | 14 | 27 | 104 | -11 | 19*
CCC(CC)c1nnc(NC(=O)c2cc(-c3ccccc3)nc3ccccc23)s1 | 0 | 6 | 6 | -1 | 110 | -10 | /
C=CC[C@H](CC(=O)NCCO)C(=O)N[C@@H](COC(=O)[C@H](CC=C)CC(=O)OC(C)(C)C)Cc1ccccc1 | / | / | / | / | 113 | / | /
CCC(c1nnnn1C1CCCC1)N1CCC(C(N)=O)CC1 (configuration not stated) | 16* | 0 | 1 | 15 | 101 | 4 | >50
CCCc1c2ccccc2nc2ccccc12 | 21* | 52* | 19 | 9 | 99 | 2 | 9.6*
CC1CCCCN1Cc1c(O)ccc2c(=O)c(-c3nc4ccccc4s3)coc12 (configuration not stated) | 38* | 25 | 10 | 43 | 97 | 1 | <0.38*
Cn1c(=N)c(S(=O)(=O)c2ccc(Cl)cc2)cc2c(=O)n3ccccc3nc21 | / | / | / | 2 | / | / | /
Cc1ccccc1S(=O)Cc1ccc(C(=O)N2CCN(C(=O)c3ccco3)CC2)o1 (configuration not stated) | 3 | / | / | / | 100 | -1 | /
